Test results: ChEMBL document CHEMBL1145217, “Discovery of novel tetrahydroisoquinoline derivatives as potent and selective factor Xa inhibitors” (Bioorg Med Chem Lett, 2005)

Key:
[1] = Inhibitory concentration against coagulation factor X; n=2
[2] = Inhibitory concentration against thrombin (FIIa); n=2
[3] = Number of mouse death after 10 mg/kg compound intra venous administration; n=3; type: ADME, organism-based; design: dose 10 mg/kg; conditions: in vivo, iv
Procedure, shortened: (§1)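 Result recorded as the number of deaths over the number of animals tested.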

[4] = Number of mouse death after 10 mg/kg compound intravenous administration; n=3; type: ADME, organism-based; design: dose 10 mg/kg, route intravenous; conditions: in vivo; procedure, shortened: as §1
[5] = target: Coagulation factor X (Homo sapiens) (UniProt P00742); conditions: Plasma, at 10 mg/kg
Chain of Coagulation factor X (Homo sapiens) (P00742 41-179 limits assumed): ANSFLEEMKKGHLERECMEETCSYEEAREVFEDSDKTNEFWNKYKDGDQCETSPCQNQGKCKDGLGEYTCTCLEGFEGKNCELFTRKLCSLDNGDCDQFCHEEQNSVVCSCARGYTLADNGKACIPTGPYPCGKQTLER
Chain of Coagulation factor X (Homo sapiens) (P00742 235-488 limits assumed): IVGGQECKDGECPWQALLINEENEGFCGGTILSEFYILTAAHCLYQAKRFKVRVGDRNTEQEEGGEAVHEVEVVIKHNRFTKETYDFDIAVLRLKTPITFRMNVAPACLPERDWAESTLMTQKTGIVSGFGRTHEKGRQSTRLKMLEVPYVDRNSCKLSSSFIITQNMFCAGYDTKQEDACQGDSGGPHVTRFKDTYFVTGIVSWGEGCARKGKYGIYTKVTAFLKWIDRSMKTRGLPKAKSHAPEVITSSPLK

[6] = target: Plasminogen (Homo sapiens, UniProt P00747); experiment: Mean inhibitory concentration against plasmin; n=3
Chain of Plasminogen (P00747 97-580 limits assumed): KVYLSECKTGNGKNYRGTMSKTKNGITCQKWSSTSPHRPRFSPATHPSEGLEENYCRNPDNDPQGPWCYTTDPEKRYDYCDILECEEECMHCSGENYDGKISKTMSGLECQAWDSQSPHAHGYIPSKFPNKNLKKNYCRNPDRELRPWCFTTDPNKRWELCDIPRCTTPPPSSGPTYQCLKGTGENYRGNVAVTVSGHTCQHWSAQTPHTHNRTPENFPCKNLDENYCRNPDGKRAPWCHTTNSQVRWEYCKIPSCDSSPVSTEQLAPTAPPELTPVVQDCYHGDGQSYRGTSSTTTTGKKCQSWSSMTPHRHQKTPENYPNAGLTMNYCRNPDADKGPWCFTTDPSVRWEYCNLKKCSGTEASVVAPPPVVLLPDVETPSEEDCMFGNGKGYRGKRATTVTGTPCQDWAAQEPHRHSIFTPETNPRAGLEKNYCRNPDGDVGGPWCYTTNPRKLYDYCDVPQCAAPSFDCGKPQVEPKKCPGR
Chain of Plasminogen (P00747 581-810 limits assumed): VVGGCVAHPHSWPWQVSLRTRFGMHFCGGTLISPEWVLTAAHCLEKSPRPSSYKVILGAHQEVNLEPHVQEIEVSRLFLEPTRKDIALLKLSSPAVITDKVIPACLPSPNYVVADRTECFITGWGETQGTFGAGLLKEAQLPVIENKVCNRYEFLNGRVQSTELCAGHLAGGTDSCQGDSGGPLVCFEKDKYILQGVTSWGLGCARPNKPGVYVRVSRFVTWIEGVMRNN
Procedure, shortened: (§2)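 Ki against each protease (factor Xa, thrombin, plasmin, trypsin), obtained from Dixon plots built at two substrate concentrations; mean of n = 3.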

[7] = Mean inhibitory concentration against trypsin; n=3; procedure, shortened: as §2
[8] = Mean inhibitory concentration against thrombin; n=3; procedure, shortened: as §2
[9] = Mean inhibitory concentration against coagulation factor X; n=3; procedure, shortened: as §2
[10] = Maximum concentration in monkey plasma after 10 mg/kg oral administration at 120 min; type: ADME, organism-based; design: dose 10 mg/kg, route oral; conditions: cercopithecidae
[11] = Number of mouse death after 10 mg/kg compound intravenous administration; NT= not tested; type: ADME, organism-based; design: dose 10 mg/kg, route intravenous; conditions: in vivo; procedure, shortened: as §1

For `Cc1cc(N2CCC(COc3ccc4c(c3)CN(C(=N)N)CC4)(C(=O)O)CC2)ccn1.Cl.Cl`, the IC50 [1] was 0.2 µM, the IC50 [2] was > 10 µM and the Mortality [3] was 0.
In the case of `Cl.Cl.N=C(N)N1CCc2ccc(OCC3CCN(c4ccncc4CCC(=O)O)CC3)cc2C1`, the IC50 [1] is reported as 0.2 µM, the IC50 [2] is reported as > 10 µM and the Mortality [3] is reported as 0.
With `N=C(N)N1CCc2ccc(OCC3CCNCC3)cc2C1` the IC50 [1] was 3 µM and the IC50 [2] was > 10 µM.
For `CC(=N)N1CCC(COc2ccc3c(c2)CN(C(=N)N)CC3)CC1.Cl.Cl`, the IC50 [1] was 0.5 µM, the IC50 [2] was > 10 µM and the Mortality [4] was 3.
`N=C(N)N1CCc2ccc(OCC3(C(=O)O)CCN(c4ccncc4)CC3)cc2C1` showed an inhibition [5] of 41%.
In the case of `Cl.Cl.N=C(N)N1CCc2ccc(OCC3(C(=O)O)CCN(c4ccncn4)CC3)cc2C1`, the IC50 [1] is reported as 0.1 µM, the IC50 [2] is reported as > 10 µM and the Mortality [3] is reported as 0.
With `Cl.Cl.N=C(N)N1CCc2ccc(OCC3CCN(c4ccncc4)CC3)cc2C1` the IC50 [1] was 0.06 µM, the IC50 [2] was > 10 µM and the Mortality [4] was 3.
With `CC(=N)N1CCC(Oc2ccc(C(Cc3ccc4cc[n+](C(=N)N)cc4c3)C(=O)O)cc2)C1` (stereo not drawn) the Ki [6] was 23 µM, the Ki [7] was 0.62 µM and the Ki [8] was > 100 µM.
With `N=C(N)N1CCc2ccc(OCC3(C(=O)O)CCN(c4ccncc4)CC3)cc2C1.O=S(O)O` the Ki [6] was 78.2 µM, the Ki [7] was 13.6 µM and the Ki [9] was 0.019 µM. For the same molecule, the Ki [8] was > 100 µM and the Cmax [10] was 0.391 µg/mL.
With `CCOC(=O)CCc1cnccc1N1CCC(COc2ccc3c(c2)CN(C(=N)N)CC3)CC1.Cl.Cl` the IC50 [1] was 0.2 µM, the IC50 [2] was > 10 µM and the Mortality [4] was 3.
For `Cl.Cl.N=C(N)N1CCc2ccc(OCC3(C(=O)O)CCN(c4ccncc4)CC3)cc2C1`, the IC50 [2] was > 10 µM and the Mortality [3] was 0.
For `Cl.Cl.N=C(N)N1CCc2ccc(OCC3CCN(c4ccncc4C(=O)O)CC3)cc2C1`, the IC50 [1] was 2 µM, the IC50 [2] was > 10 µM and the Mortality [4] was 0.
With `COC(=O)c1cnccc1N1CCC(COc2ccc3c(c2)CN(C(=N)N)CC3)CC1.Cl.Cl` the IC50 [1] was 0.2 µM, the IC50 [2] was > 10 µM and the Mortality [4] was 3.
For `CCOC(=O)C1(COc2ccc3c(c2)CN(C(=N)N)CC3)CCN(c2ccncc2)CC1.Cl.Cl`, the IC50 [1] was 0.08 µM, the IC50 [2] was > 10 µM and the Mortality [3] was 3.
With `Cl.Cl.Cl.N=C(N)N1CCc2ccc(OCC3CCN(Cc4ccncc4)CC3)cc2C1` the IC50 [1] was 0.8 µM, the IC50 [2] was > 10 µM and the Mortality [11] was 3.
With `Cl.Cl.N=C(N)N1CCc2ccc(OCC3CCN(c4ccnc5ccccc45)CC3)cc2C1` the IC50 [1] was 0.4 µM, the IC50 [2] was > 10 µM and the Mortality [4] was 3.
For `N=C(N)N1CCc2ccc(OCC3CCN(Cc4ccccn4)CC3)cc2C1`, the IC50 [1] was 1 µM and the IC50 [2] was > 10 µM.
